Data from ChEMBL document CHEMBL1146375, “Synthetic studies on novel benzimidazolopeptides with antimicrobial, cytotoxic and anthelmintic potential” (2007).
≈ marks a conversion by molar mass, not a printed value.

Assays:
Staphylococcus aureus [1] = test: Antibacterial activity against Staphylococcus aureus NCIM 2079 after 18 hrs by disc diffusion method; type: functional
Method in brief: (§1)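 Modified Kirby-Bauer disc diffusion. Plates inoculated with spore suspension (about 6 × 10⁴ spores mL^-1). Sterile 6 mm paper discs carried test samples at 10 mg mL^-1; ciprofloxacin disc as reference, DMF disc as negative control. Plates held 18 h at 37 °C. Inhibition zone diameters (mm) averaged over triplicate sets.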

Pontoscolex corethrurus [2] = test: Anthelmintic activity against Pontoscolex corethrurus ICARBC 408 assessed as mean paralyzing time; type: functional
Method in brief: (§2)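 Earthworms exposed to test suspensions at 2 mg mL^-1 (0.2% w/v), made by triturating compound with Tween 80 (0.5%) and distilled water, then mechanically stirred 30 min. Mebendazole suspension prepared alike as reference. Paralysis and death times recorded; death confirmed by no movement in 50 °C water. Means from triplicate sets.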

Staphylococcus aureus [3] = test: Antibacterial activity against Staphylococcus aureus NCIM 2079 after 18 hrs by tube dilution method; type: functional; conditions: NCIM 2079, 18 h
Method in brief: (§3)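 Tube dilution MIC. Stock diluted in sterile broth to seven concentrations from 200 to 3.1 […]. Each tube inoculated with one loopful of test bacterium and incubated 18 h at 37 °C. MIC read from presence or absence of growth.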

Escherichia coli [4] = test: Antibacterial activity against Escherichia coli NCIM 2065 after 18 hrs by tube dilution method; type: functional; conditions: NCIM 2065, 18 h
[5] = Growth inhibition of DLA cells at 31.25 ug/mL after 3 hrs; type: functional; conditions: Mus musculus
Method in brief: (§4)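 DLA and EAC cells passaged intraperitoneally in albino mice, harvested after 15–20 days and adjusted to 1 × 10⁶ cells/mL. Dilutions in Dulbecco's medium (500–31.25, some down to 3.91 µg/mL; 5-FU reference) mixed 1:1 with cells and held 3 h at 37 °C. Trypan blue exclusion gave % growth inhibition; CTC50 by graphical extrapolation.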

[6] = Growth inhibition of DLA cells after 3 hrs; type: functional; conditions: Mus musculus; method in brief: as §4
Pseudomonas aeruginosa [7] = test: Antibacterial activity against Pseudomonas aeruginosa NCIM 2034 after 18 hrs by tube dilution method; type: functional; conditions: NCIM 2034, 18 h; method in brief: as §3
Bacillus subtilis [8] = test: Antibacterial activity against Bacillus subtilis NCIM 2063 after 18 hrs by disc diffusion method; type: functional; method in brief: as §1
Pontoscolex corethrurus [9] = test: Anthelmintic activity against Pontoscolex corethrurus ICARBC 408 assessed as mean death time; type: functional
Method in brief: (§5)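 Earthworms exposed to test suspensions at 2 mg mL−1, prepared by triturating compound with Tween 80 (0.5%) and distilled water, stirring 30 min, then diluting to 0.2% w/v. Mebendazole suspension was made the same way. Death was confirmed by moving worms into 50 °C warm water and looking for movement. Mean death time (min) taken from triplicate sets.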

Eudrilus [10] = test: Anthelmintic activity against Eudrilus sp. assessed as mean paralyzing time; type: functional; method in brief: as §2
Microsporum audouinii [11] = test: Antifungal activity against Microsporum audouinii MUCC 545 after 48 hrs by disc diffusion method; type: functional
Method in brief: (§6)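 Agar well diffusion on plates inoculated with spore suspension in normal saline from cultures on Sabouraud's broth. Wells punched and loaded with test samples or griseofulvin at 10 mg mL^-1, with DMSO as negative control. Incubated 48 h at 37 °C.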

Aspergillus niger = test: Antifungal activity against Aspergillus niger MUCC 177 after 48 hrs by disc diffusion method; type: functional; method in brief: as §6
[12] = Growth inhibition of EAC cells at 62.5 ug/mL after 3 hrs; type: functional; conditions: Mus musculus, Ehrlich; method in brief: as §4
Escherichia coli [13] = test: Antibacterial activity against Escherichia coli NCIM 2065 after 18 hrs by disc diffusion method; type: functional; method in brief: as §1
[14] = Anthelmintic activity against Megascoplex konkanensis ICARBC 211 assessed as mean paralyzing time; type: functional; method in brief: as §2
[15] = Growth inhibition of EAC cells at 500 ug/mL after 3 hrs; type: functional; conditions: Mus musculus, Ehrlich; method in brief: as §4
[16] = Growth inhibition of EAC cells at 31.25 ug/mL after 3 hrs; type: functional; conditions: Mus musculus, Ehrlich; method in brief: as §4
[17] = Growth inhibition of DLA cells at 62.5 ug/mL after 3 hrs; type: functional; conditions: Mus musculus; method in brief: as §4
Pseudomonas aeruginosa [18] = test: Antibacterial activity against Pseudomonas aeruginosa NCIM 2034 after 18 hrs by disc diffusion method; type: functional; method in brief: as §1
Microsporum audouinii [19] = test: Antifungal activity against Microsporum audouinii MUCC 545 after 48 hrs by tube dilution method; type: functional
Method in brief: (§7)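 Tube dilution MIC as for bacteria (seven concentrations, 200–3.1 […]), with DMSO in place of DMF. Tubes inoculated with fungal culture and incubated 48 h at 37 °C. MIC read from presence or absence of growth.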

[20] = Growth inhibition of EAC cells at 125 ug/mL after 3 hrs; type: functional; conditions: Mus musculus, Ehrlich; method in brief: as §4
Trichophyton benhamiae [21] = test: Antifungal activity against Trichophyton mentagrophytes MUCC 665 after 48 hrs by tube dilution method; type: functional, Arthroderma benhamiae; method in brief: as §7
Candida albicans [22] = test: Antifungal activity against Candida albicans MUCC 29 after 48 hrs by tube dilution method; type: functional; method in brief: as §7
[23] = Growth inhibition of DLA cells at 125 ug/mL after 3 hrs; type: functional; conditions: Mus musculus; method in brief: as §4
Bacillus subtilis [24] = test: Antibacterial activity against Bacillus subtilis NCIM 2063 after 18 hrs by tube dilution method; type: functional; conditions: NCIM 2063, 18 h; method in brief: as §3
[25] = Growth inhibition of EAC cells after 3 hrs; type: functional; conditions: Mus musculus, Ehrlich; method in brief: as §4
[26] = Growth inhibition of DLA cells at 250 ug/mL after 3 hrs; type: functional; conditions: Mus musculus; method in brief: as §4
Candida albicans [27] = test: Antifungal activity against Candida albicans MUCC 29 after 48 hrs by disc diffusion method; type: functional; method in brief: as §6
[28] = Growth inhibition of EAC cells at 250 ug/mL after 3 hrs; type: functional; conditions: Mus musculus, Ehrlich; method in brief: as §4
Eudrilus [29] = test: Anthelmintic activity against Eudrilus sp. assessed as mean death time; type: functional; method in brief: as §5
[30] = Growth inhibition of DLA cells at 500 ug/mL after 3 hrs; type: functional; conditions: Mus musculus; method in brief: as §4
[31] = Anthelmintic activity against Megascoplex konkanensis ICARBC 211 assessed as mean death time; type: functional; method in brief: as §2
Trichophyton benhamiae [32] = test: Antifungal activity against Trichophyton mentagrophytes MUCC 665 after 48 hrs by disc diffusion method; type: functional, Arthroderma benhamiae; method in brief: as §6

O=C(O)[C@@H]1CCCN1C(=O)[C@@H]1CCCN1C(=O)[C@@H]1CCCN1C(=O)c1cc(-c2nc3ccc([N+](=O)[O-])cc3[nH]2)ccc1O
inhibition zone (IZ) (Staphylococcus aureus [1]): 11 mm | Time (Pontoscolex corethrurus [2]): 30.52 min | MIC (Staphylococcus aureus [3]): 12.5 µg/mL (≈ 21.2 µM) | MIC (Escherichia coli [4]): 25 µg/mL (≈ 42.3 µM) | inhibition at 31.25 µg/mL [5]: 18.4% | CC50 [6]: 332 µM | MIC (Pseudomonas aeruginosa [7]): 6 µg/mL (≈ 10.2 µM) | inhibition zone (IZ) (Bacillus subtilis [8]): 14 mm | Time (Pontoscolex corethrurus [9]): 40.2 min | Time (Eudrilus [10]): 26.54 min | inhibition zone (IZ) (Microsporum audouinii [11]): 13 mm | inhibition zone (IZ) (Aspergillus niger): 17 mm | inhibition at 62.5 µg/mL [12]: 7.14% | inhibition zone (IZ) (Escherichia coli [13]): 17 mm | TIME [14]: 0.418 h | inhibition at 500 µg/mL [15]: 28.7% | inhibition at 31.25 µg/mL [16]: 3.57% | inhibition at 62.5 µg/mL [17]: 34.2% | inhibition zone (IZ) (Pseudomonas aeruginosa [18]): 28 mm | MIC (Microsporum audouinii [19]): 6 µg/mL (≈ 10.2 µM) | inhibition at 125 µg/mL [20]: 10.7% | MIC (Trichophyton benhamiae [21]): 12.5 µg/mL (≈ 21.2 µM) | MIC (Candida albicans [22]): 6 µg/mL (≈ 10.2 µM) | inhibition at 125 µg/mL [23]: 47.4% | MIC (Bacillus subtilis [24]): 6 µg/mL (≈ 10.2 µM) | CC50 [25]: > 847 µM | inhibition at 250 µg/mL [26]: 52.6% | inhibition zone (IZ) (Candida albicans [27]): 24 mm | inhibition at 250 µg/mL [28]: 21.4% | Time (Eudrilus [29]): 37.23 min | inhibition at 500 µg/mL [30]: 65.8% | TIME [31]: 0.567 h | inhibition zone (IZ) (Trichophyton benhamiae [32]): 17 mm

C[C@H](NC(=O)[C@@H]1CCCN1C(=O)c1cc(-c2nc3ccc([N+](=O)[O-])cc3[nH]2)ccc1O)C(=O)O
inhibition zone (IZ) (Staphylococcus aureus [1]): 9 mm | Time (Pontoscolex corethrurus [2]): 31.9 min | MIC (Staphylococcus aureus [3]): 25 µg/mL (≈ 53.5 µM) | MIC (Escherichia coli [4]): 12.5 µg/mL (≈ 26.7 µM) | inhibition at 31.25 µg/mL [5]: 7.89% | CC50 [6]: > 1070 µM | MIC (Pseudomonas aeruginosa [7]): 6 µg/mL (≈ 12.8 µM) | inhibition zone (IZ) (Bacillus subtilis [8]): 13 mm | Time (Pontoscolex corethrurus [9]): 43.55 min | Time (Eudrilus [10]): 27.12 min | inhibition zone (IZ) (Microsporum audouinii [11]): 12 mm | inhibition zone (IZ) (Aspergillus niger): 16 mm | inhibition at 62.5 µg/mL [12]: 7.14% | inhibition zone (IZ) (Escherichia coli [13]): 18 mm | TIME [14]: 0.436 h | inhibition at 500 µg/mL [15]: 25% | inhibition at 31.25 µg/mL [16]: 7.14% | inhibition at 62.5 µg/mL [17]: 18.4% | inhibition zone (IZ) (Pseudomonas aeruginosa [18]): 28 mm | MIC (Microsporum audouinii [19]): 6 µg/mL (≈ 12.8 µM) | inhibition at 125 µg/mL [20]: 14.3% | MIC (Trichophyton benhamiae [21]): 6 µg/mL (≈ 12.8 µM) | MIC (Candida albicans [22]): 6 µg/mL (≈ 12.8 µM) | inhibition at 125 µg/mL [23]: 21% | MIC (Bacillus subtilis [24]): 12.5 µg/mL (≈ 26.7 µM) | CC50 [25]: > 1070 µM | inhibition at 250 µg/mL [26]: 26.3% | inhibition zone (IZ) (Candida albicans [27]): 22 mm | inhibition at 250 µg/mL [28]: 17.9% | Time (Eudrilus [29]): 35.69 min | inhibition at 500 µg/mL [30]: 34.2% | TIME [31]: 0.585 h | inhibition zone (IZ) (Trichophyton benhamiae [32]): 17 mm

COC(=O)[C@@H]1CCCN1C(=O)c1ccc(-c2nc3cc(C)c(C)cc3[nH]2)cc1
inhibition zone (IZ) (Staphylococcus aureus [1]): 11 mm | Time (Pontoscolex corethrurus [2]): 35.57 min | MIC (Staphylococcus aureus [3]): 12.5 µg/mL (≈ 33.1 µM) | MIC (Escherichia coli [4]): 12.5 µg/mL (≈ 33.1 µM) | MIC (Pseudomonas aeruginosa [7]): 6 µg/mL (≈ 15.9 µM) | inhibition zone (IZ) (Bacillus subtilis [8]): 13 mm | Time (Pontoscolex corethrurus [9]): 50.26 min | Time (Eudrilus [10]): 32.25 min | inhibition zone (IZ) (Microsporum audouinii [11]): 9 mm | inhibition zone (IZ) (Aspergillus niger): 17 mm | inhibition zone (IZ) (Escherichia coli [13]): 17 mm | TIME [14]: 0.473 h | inhibition zone (IZ) (Pseudomonas aeruginosa [18]): 22 mm | MIC (Microsporum audouinii [19]): 25 µg/mL (≈ 66.2 µM) | MIC (Trichophyton benhamiae [21]): 6 µg/mL (≈ 15.9 µM) | MIC (Candida albicans [22]): 6 µg/mL (≈ 15.9 µM) | MIC (Bacillus subtilis [24]): 6 µg/mL (≈ 15.9 µM) | inhibition at 250 µg/mL [26]: 18.4% | inhibition zone (IZ) (Candida albicans [27]): 16 mm | Time (Eudrilus [29]): 45.34 min | TIME [31]: 0.676 h | inhibition zone (IZ) (Trichophyton benhamiae [32]): 13 mm
